For test [1], the target named is T1, Adrenergic receptor alpha-1 (Rattus norvegicus, UniProt P15823+P23944+P43140).
T1 sequence (P15823 whole entry): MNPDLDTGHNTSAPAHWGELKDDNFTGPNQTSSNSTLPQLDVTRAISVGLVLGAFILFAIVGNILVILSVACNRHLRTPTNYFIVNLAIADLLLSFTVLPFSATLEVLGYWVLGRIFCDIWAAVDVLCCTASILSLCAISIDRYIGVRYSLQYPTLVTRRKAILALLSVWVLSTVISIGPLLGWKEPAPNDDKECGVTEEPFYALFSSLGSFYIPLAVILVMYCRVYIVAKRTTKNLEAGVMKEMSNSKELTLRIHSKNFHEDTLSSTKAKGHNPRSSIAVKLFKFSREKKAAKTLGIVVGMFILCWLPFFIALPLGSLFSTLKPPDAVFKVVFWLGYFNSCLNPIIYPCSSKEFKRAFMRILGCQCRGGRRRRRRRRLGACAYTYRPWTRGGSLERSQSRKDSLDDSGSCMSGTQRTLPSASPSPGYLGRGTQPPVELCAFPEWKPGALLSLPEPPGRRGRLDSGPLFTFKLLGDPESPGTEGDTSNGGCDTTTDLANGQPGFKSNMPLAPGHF
T1 sequence (P23944 whole entry): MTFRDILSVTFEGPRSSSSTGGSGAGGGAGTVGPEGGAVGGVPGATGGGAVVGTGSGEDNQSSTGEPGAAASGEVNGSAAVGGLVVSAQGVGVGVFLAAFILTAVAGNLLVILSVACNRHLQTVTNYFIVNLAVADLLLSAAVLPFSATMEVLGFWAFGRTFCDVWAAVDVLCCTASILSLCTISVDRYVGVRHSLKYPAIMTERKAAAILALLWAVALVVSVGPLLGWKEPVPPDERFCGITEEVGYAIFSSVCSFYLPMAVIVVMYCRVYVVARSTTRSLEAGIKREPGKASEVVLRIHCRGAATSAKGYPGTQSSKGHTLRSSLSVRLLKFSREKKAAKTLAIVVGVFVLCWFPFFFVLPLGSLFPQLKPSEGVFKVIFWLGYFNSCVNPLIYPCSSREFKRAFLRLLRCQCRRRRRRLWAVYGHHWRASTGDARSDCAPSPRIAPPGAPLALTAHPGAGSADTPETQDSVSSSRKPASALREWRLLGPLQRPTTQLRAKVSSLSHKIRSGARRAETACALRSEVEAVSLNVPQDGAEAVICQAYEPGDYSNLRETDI
T1 sequence (P43140 whole entry): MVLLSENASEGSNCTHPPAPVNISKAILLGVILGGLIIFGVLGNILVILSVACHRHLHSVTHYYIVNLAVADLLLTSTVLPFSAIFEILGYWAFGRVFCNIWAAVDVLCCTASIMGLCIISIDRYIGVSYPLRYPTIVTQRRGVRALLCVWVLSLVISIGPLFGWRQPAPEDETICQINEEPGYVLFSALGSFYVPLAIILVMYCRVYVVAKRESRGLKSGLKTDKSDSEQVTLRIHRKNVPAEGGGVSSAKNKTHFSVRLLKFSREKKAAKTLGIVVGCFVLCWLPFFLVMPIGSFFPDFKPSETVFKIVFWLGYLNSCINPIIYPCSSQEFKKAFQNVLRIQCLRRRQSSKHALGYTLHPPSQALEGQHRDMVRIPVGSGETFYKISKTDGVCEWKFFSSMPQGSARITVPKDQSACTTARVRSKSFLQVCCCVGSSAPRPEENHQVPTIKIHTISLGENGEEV
The test is described as follows: Displacement of [3H]prazosin from alpha1 adrenergic receptor in Sprague-Dawley rat brain membrane after 45 mins by liquid scintillation counting. The test is classed as cell membranes. Summed up:
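Crude P2 brain membranes from male Sprague–Dawley rats (0.2–0.3 mg protein) incubated with 11 concentrations (0.01 nM–100 µM) and 1 nM of [3H]2BFI (I2), [3H]prazosin (α1) or [3H]RX821002 (α2), at room temperature in triplicate. Non-specific binding: BU224, phenylephrine or rauwolscine. Filtration, scintillation counting, Ki by Cheng–Prusoff from 3–4 experiments.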

For the next test, the target named is Nischarin (Rattus norvegicus, UniProt Q4G017). Kind of test: Displacement of [3H]clonidine from imidazoline I1 receptor in Sprague-Dawley rat kidney membrane after 45 mins by liquid scintillation counting. The format is cell membranes. In a few lines:
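Specific binding defined by 10 µM rilmenidine. 11 test concentrations, 50 mM Tris-HCl pH 7.4, room temperature 45 min. Filtration through PEI-soaked glass-fibre filters, scintillation counting, IC50 by curve fitting.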
Background: Loss of bound radioactivity is the signal in a displacement assay; it reports binding, not function.

For test [2], the species on record is Rattus norvegicus. Kind of test: Selectivity ratio of IC50 for imidazoline I1 receptor in Sprague-Dawley rat kidney membrane to Ki for alpha2 adrenergic receptor in Sprague-Dawley rat brain membrane. The test is classed as cell membranes.
Test [3] has as its system Rattus norvegicus. Kind of test: Cardioprotectant activity in Wistar rat assessed as change in mean arterial pressure at 0.01 mg/kg, iv. The format is functional, Artery.
For test [4], the system named is Rattus norvegicus. The test is described as follows: Cardioprotectant activity in Wistar rat assessed as change in mean arterial pressure at 1 mg/kg, iv. The test is classed as functional, Artery.
Test [5] deals with Rattus norvegicus. The test is described as follows: Cardioprotectant activity in Wistar rat assessed as change in heart rate at 0.01 mg/kg, iv. The test is classed as functional.
The subject of test [6] is Rattus norvegicus. Kind of test: Cardioprotectant activity in Wistar rat assessed as change in heart rate at 0.1 mg/kg, iv. The test is classed as functional.
Test [7] concerns Rattus norvegicus. Kind of test: Cardioprotectant activity in Wistar rat assessed as change in heart rate at 1 mg/kg, iv. The test is classed as functional.

The structures appear in SMILES notation.

Nischarin, sequence (Q4G017 whole entry): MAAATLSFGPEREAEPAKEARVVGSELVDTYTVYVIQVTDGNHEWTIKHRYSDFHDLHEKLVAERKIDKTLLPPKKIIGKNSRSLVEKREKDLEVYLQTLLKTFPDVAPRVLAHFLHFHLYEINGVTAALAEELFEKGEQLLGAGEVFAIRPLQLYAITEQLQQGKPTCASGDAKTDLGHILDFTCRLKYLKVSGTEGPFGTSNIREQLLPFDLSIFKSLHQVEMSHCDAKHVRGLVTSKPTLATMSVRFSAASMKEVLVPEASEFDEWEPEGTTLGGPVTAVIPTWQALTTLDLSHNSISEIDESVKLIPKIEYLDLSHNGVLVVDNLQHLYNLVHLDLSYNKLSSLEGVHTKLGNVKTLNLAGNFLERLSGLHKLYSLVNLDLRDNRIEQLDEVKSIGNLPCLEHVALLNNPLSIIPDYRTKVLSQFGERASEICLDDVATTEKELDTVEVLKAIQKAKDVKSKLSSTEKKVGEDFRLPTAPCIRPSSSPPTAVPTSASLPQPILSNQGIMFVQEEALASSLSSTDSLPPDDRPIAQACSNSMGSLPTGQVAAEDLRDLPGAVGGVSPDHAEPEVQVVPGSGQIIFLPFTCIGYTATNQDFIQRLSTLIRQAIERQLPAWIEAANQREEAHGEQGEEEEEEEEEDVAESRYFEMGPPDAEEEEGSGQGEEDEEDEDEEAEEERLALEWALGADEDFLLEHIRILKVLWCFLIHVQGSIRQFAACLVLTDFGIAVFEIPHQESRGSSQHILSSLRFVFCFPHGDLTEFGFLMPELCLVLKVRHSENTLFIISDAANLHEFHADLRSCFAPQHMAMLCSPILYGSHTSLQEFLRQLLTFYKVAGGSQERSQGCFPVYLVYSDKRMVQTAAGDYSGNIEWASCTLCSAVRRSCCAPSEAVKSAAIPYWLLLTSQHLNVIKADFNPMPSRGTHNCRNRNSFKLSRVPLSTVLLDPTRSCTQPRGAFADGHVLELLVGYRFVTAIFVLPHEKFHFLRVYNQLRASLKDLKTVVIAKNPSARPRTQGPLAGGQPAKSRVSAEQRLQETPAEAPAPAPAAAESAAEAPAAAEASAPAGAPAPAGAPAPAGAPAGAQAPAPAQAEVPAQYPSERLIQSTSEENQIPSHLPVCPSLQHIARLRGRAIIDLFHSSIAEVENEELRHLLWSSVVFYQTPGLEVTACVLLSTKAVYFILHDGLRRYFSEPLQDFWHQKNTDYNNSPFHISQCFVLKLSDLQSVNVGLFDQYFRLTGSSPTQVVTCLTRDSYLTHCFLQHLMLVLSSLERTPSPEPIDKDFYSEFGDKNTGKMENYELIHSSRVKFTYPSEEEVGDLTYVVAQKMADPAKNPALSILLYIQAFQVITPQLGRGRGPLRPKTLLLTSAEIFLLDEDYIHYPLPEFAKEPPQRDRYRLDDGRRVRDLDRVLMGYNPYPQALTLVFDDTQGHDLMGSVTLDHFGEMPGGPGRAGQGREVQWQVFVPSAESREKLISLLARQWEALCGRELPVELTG

For the compound `Cl.Clc1cccc2c(N=C3NCCN3)n[nH]c12`, in test [1], the inhibition constant Ki was determined as 684 nM. The compound further came in with an IC50 at Nischarin of 4010 nM. Moreover, in the test filed under Rattus norvegicus [2], the Ratio turned out to be 30. Also, the Activity in the test on Rattus norvegicus [3] is recorded as -12.2 mmHg; in the test with Rattus norvegicus [4], -37.2 mmHg; with Rattus norvegicus [5], -35 bpm; in the test on Rattus norvegicus [6] it was -92 bpm; with Rattus norvegicus [7] it was -117 bpm.

Regarding `Cc1cccc2[nH]nc(N=C3NCCN3)c12.Cl`, the Ki in test [1] is recorded as 46.5 nM. Further, on Nischarin, the IC50 is 32500 nM. For the same compound, the Ratio in the test filed under Rattus norvegicus [2] amounted to 690. Also, the Activity in the test on Rattus norvegicus [3] is -17.1 mmHg; in the test on Rattus norvegicus [4], -22 mmHg; in the test on Rattus norvegicus [5] it was -43 bpm; in the test with Rattus norvegicus [6], -132 bpm; in the test on Rattus norvegicus [7] it was -155 bpm.

Compound `Cl.Clc1cccc2[nH]nc(N=C3NCCN3)c12` gave a Ki in test [1] of 69.3 nM. Besides, the 50% inhibitory concentration (IC50) at Nischarin was determined as 1840 nM. Moreover, the Ratio in the test listed under Rattus norvegicus [2] was found to be 115. Besides, the Activity in the test with Rattus norvegicus [3] was -10.8 mmHg; in the test with Rattus norvegicus [4] it was -23.6 mmHg; in the test with Rattus norvegicus [5], -37 bpm; in the test on Rattus norvegicus [6], -40 bpm; in the test on Rattus norvegicus [7], -68 bpm.

As a reminder, the Ki is the dissociation constant of the complex between target and ligand, obtained from inhibition or displacement. Higher therefore signals a looser hold on the target. By IC50 is commonly meant the concentration that gives 50% inhibition.

The values above are taken from ChEMBL document CHEMBL1641573, “3-[(Imidazolidin-2-yl)imino]indazole ligands with selectivity for the α(2)-adrenoceptor compared to the imidazoline I(1) receptor” (Bioorg Med Chem, 2011).
